In data set [1] the test system is MRC5. Briefly: Cytotoxicity against MRC5 cells. Format: cell-based, Homo sapiens. Conditions: for IC50: Homo sapiens, MRC5; call rule not given here. The gist of the method: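 MRC5 cells were cultured for 5 days in the presence of drug, with viability read by colorimetric MTT. IC50 was taken from the concentration–response curve and is the mean of three independent experiments.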
In data set [2] the test system is Plasmodium falciparum. Briefly: Antiplasmodial activity against Plasmodium falciparum D6. Format: functional, organism-based.
The nature of data set [3]: Selectivity index, ratio of IC50 for MRC5 cells to IC50 for Plasmodium falciparum FcB1. Format: functional. The method, boiled down:
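Ratio of MRC5 IC50 to P. falciparum FcB1 IC50. MRC5 IC50 came from a 5-day drug exposure read by MTT. Parasite IC50 came from [³H]hypoxanthine incorporation in erythrocyte cultures. Both were taken from concentration–response curves as means of three independent experiments.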

Data set [4] has as its system Plasmodium falciparum. Kind of data set: Antiplasmodial activity against Plasmodium falciparum FcB1. Format: functional, organism-based. The gist of the method:
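P. falciparum FcB1 (chloroquine-resistant) was kept in continuous culture in human erythrocytes. Growth inhibition was read by [³H]hypoxanthine incorporation. IC50 was taken from the drug concentration–response curve and is the mean of three independent experiments.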

The subject of data set [5] is Plasmodium falciparum. Kind of data set: In vitro antiplasmodial activity against Plasmodium falciparum Thai.
Data set [6] concerns Plasmodium falciparum. Briefly: Antiplasmodial activity against chloroquine-resistant Plasmodium falciparum K1. Format: functional, organism-based. The method, boiled down:
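Parasites kept in continuous culture on human erythrocytes; growth measured by [3H]hypoxanthine incorporation. IC50 taken from the drug concentration–response curve, mean of three independent experiments.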

Data set [7] relates to Plasmodium yoelii. Briefly: Antiplasmodial activity as reduced parasitaemia against Plasmodium yoelii N67 infected Swiss mice (Mus musculus) at 50 mg/kg peroral dose. Format: functional. Conditions: route oral. The method, boiled down: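 Peters 4-day suppressive test in mice infected with P. yoelii nigeriensis N67. Compound was given orally (0.5 ml) daily from day 0, at 10 or 50 mg/kg as per line. Groups had five mice, with a vehicle-only untreated group. Day-4 parasitemia was counted on Diff Quick-stained blood smears. % inhibition was calculated against untreated mice.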

The subject of data set [8] is Plasmodium yoelii. Briefly: Antiplasmodial activity as reduced parasitaemia against Plasmodium yoelii N67 infected Swiss mice (Mus musculus) at 10 mg/kg peroral dose. Format: functional. To be noted: route oral. The gist of the method:
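4-day suppressive test in P. yoelii nigeriensis N67-infected mice, five per group. Dosing oral, once daily from day 0, 0.5 ml/mouse. Untreated group received vehicle only. Parasitemia read on day 4 from Diff Quick-stained blood smears. Percent inhibition calculated against untreated mice. Deaths counted at day 14.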

As a reminder, the IC50 is the concentration that gives 50% inhibition. A lower IC50 goes with inhibition by little substance. Regarding `COc1ccc(-c2cc(=O)c3c(O)cc(OCC(=O)N4CCN(Cc5ccc(OC)c(OC)c5OC)CC4)cc3o2)cc1OCC(=O)N1CCN(Cc2ccc(OC)c(OC)c2OC)CC1`, the 50% inhibitory concentration (IC50) is 1 µM in data set [1] and 0.18 µM in data set [2].
The molecule `CCOC(=O)COc1cc(-c2cc(=O)c3c(O)cc(OCC(=O)N4CCN(Cc5cccc(OC)c5OC)CC4)cc3o2)ccc1OC` had an IC50 in data set [2] of 2.4 µM.
The same measure, in the same setting: with `CCOC(=O)COc1cc(OCC(=O)N2CCN(Cc3ccc(OC)c(OC)c3OC)CC2)c2c(=O)cc(-c3ccc(OC)c(OCC(=O)OCC)c3)oc2c1` the figure was 5.4 µM; with `COc1ccc(-c2cc(=O)c3c(O)cc(OCC(=O)N4CCN(Cc5ccc(OC)c(OC)c5OC)CC4)cc3o2)cc1O`, 5.3 µM; with `CCOC(=O)COc1cc(-c2cc(=O)c3c(O)cc(OCC(=O)N4CCN(Cc5ccccc5)CC4)cc3o2)ccc1OC`, 9.5 µM.
`CCOC(=O)COc1cc(-c2cc(=O)c3c(O)cc(OCC(=O)N4CCN(Cc5ccc(Cl)cc5)CC4)cc3o2)ccc1OC` came in with an IC50 in data set [2] of 6 µM.
As for `CCOC(=O)COc1cc(-c2cc(=O)c3c(O)cc(OCCN4CCN(Cc5ccc(OC)c(OC)c5OC)CC4)cc3o2)ccc1OC`, the “Ratio IC50” value in data set [3] came to 4.2. Besides, the IC50 in data set [1] amounted to 18 µM; in data set [4], 4.3 µM.
Taken in the same sequence, the figures for `CCOC(=O)COc1cc(-c2cc(=O)c3c(O)cc(OCC(=O)N4CCN(C(=O)OC(C)(C)C)CC4)cc3o2)ccc1OC` were 2.1, 3.8 µM and 1.8 µM.
In data set [4], `CCOC(=O)COc1cc(-c2cc(=O)c3c(O)cc(OCC(=O)N4CCN(Cc5ccc(OC)cc5)CC4)cc3o2)ccc1OC` yielded an IC50 of 8.9 µM.
With `CCOC(=O)COc1cc(-c2cc(=O)c3c(O)cc(OCC(=O)N4CCN(Cc5ccc(OC)cc5OC)CC4)cc3o2)ccc1OC`, in data set [3], the “Ratio IC50” value came out at 3.3. The IC50 came out at 5.6 µM in data set [1] and 1.7 µM in data set [4].
Take `CCOC(=O)COc1cc(-c2cc(=O)c3c(O)cc(OCC(=O)N4CCN(Cc5c(OC)cc(OC)cc5OC)CC4)cc3o2)ccc1OC`: the “Ratio IC50” value in data set [3] was 5. For the same molecule, the IC50 was 9.5 µM in data set [1] and 1.9 µM in data set [4].
Taken in the same sequence, the figures for `CCOC(=O)COc1cc(-c2cc(=O)c3c(O)cc(OCC(=O)N4CCN(Cc5ccc(OCc6ccccc6)c(OC)c5OC)CC4)cc3o2)ccc1OC` were 3.6, 10 µM and 2.8 µM.
As for `CCOC(=O)COc1cc(-c2cc(=O)c3c(O)cc(OCC(=O)N4CCN(Cc5ccc(O)c(OC)c5OC)CC4)cc3o2)ccc1OC`, in data set [3], the “Ratio IC50” value worked out at 16.7. Also, the IC50 in data set [5] worked out at 1.2 µM; in data set [1] it was 10 µM; in data set [4], 0.6 µM; in data set [6], 0.4 µM.
In data set [4], `CCOC(=O)COc1cc(-c2cc(=O)c3c(O)cc(OCC(=O)N4CCN(C)CC4)cc3o2)ccc1OC` came in with an IC50 of 26 µM.
By inhibition in vivo is commonly meant the drop in the measured response relative to a control, in per cent. Low values mean a weak effect, high ones a strong effect. With `COc1ccc(CN2CCN(C(=O)COc3ccc4c(=O)cc(-c5cc(C(C)(C)C)c(O)c(C(C)(C)C)c5)oc4c3)CC2)c(OC)c1OC`, the “Ratio IC50” value in data set [3] was above 125. Besides, the IC50 in data set [5] is 0.9 µM; in data set [1], above 150 µM; in data set [4], 1.2 µM; in data set [6], 0.4 µM. The inhibition in vivo at 50 mg/kg in data set [7] came to 38.5%. At 10 mg/kg the inhibition in vivo in data set [8] was 24.1%.
Molecule `COc1ccc(CN2CCN(C(=O)COc3ccc4c(=O)cc(-c5ccccc5)oc4c3)CC2)c(OC)c1OC` returned an IC50 in data set [4] of 13 µM.
On the same count and under the same terms, with `COc1ccc(CN2CCN(C(=O)COc3cc(O)c4c(=O)cc(-c5ccccc5)oc4c3)CC2)c(OC)c1OC` the figure was 14 µM.
`CCOC(=O)COc1cc(-c2cc(=O)c3c(O)cc(OCC(=O)N4CCN(Cc5cc(OC)c(OC)c(OC)c5)CC4)cc3o2)ccc1OC` returned an IC50 in data set [2] of 4 µM.
Same read-out and setting: with `CCOC(=O)COc1cc(O)c2c(=O)cc(-c3ccc(OC)c(OCC(=O)N4CCN(Cc5ccc(OC)c(OC)c5OC)CC4)c3)oc2c1` the figure was 6.2 µM.
For `CCOC(=O)COc1cc(-c2cc(=O)c3c(O)cc(OCC(=O)N4CCN(Cc5ccc(OC)c(OC)c5OC)CC4)cc3o2)ccc1OC`, the “Ratio IC50” value in data set [3] is reported as above 140. The IC50 in data set [5] is 13 µM; in data set [1] it was above 70 µM; in data set [2] it was 0.5 µM; in data set [4] it was 1 µM; in data set [6], 13 µM. The same molecule had an inhibition in vivo at 50 mg/kg in data set [7] of 43.1%. The molecule further yielded an inhibition in vivo at 10 mg/kg in data set [8] of 27.1%.
The molecule `CCOC(=O)COc1cc(-c2cc(=O)c3c(O)cc(OCC(=O)N4CCN(Cc5ccc(OC)c(OC)c5)CC4)cc3o2)ccc1OC` came in with an IC50 in data set [2] of 4.7 µM.
As for `COc1ccc(-c2cc(=O)c3c(O)cc(OCC(=O)N4CCN(Cc5ccc(OC)c(OC)c5OC)CC4)cc3o2)cc1OC1CCCC1`, the “Ratio IC50” value in data set [3] was above 53. Also, the IC50 in data set [1] is above 150 µM; in data set [4], 2.8 µM.
On to `CCOC(=O)COc1cc(-c2cc(=O)c3c(O)cc(OCC(=O)N4CC[N+]([O-])(Cc5ccc(OC)c(OC)c5OC)CC4)cc3o2)ccc1OC`, for which the IC50 in data set [4] is 19 µM.
Still for that read-out and setting: with `CCOC(=O)COc1cc(-c2cc(=O)c3c(O)cc(OCC(=O)N4CC[N+](C)(Cc5ccc(OC)c(OC)c5OC)CC4)cc3o2)ccc1OC` the figure was 41 µM.
As to `COc1ccc(-c2cc(=O)c3c(O)cc(OCC(=O)N4CCN(Cc5ccc(OC)c(OC)c5OC)CC4)cc3o2)cc1OCC(=O)OC(C)(C)C`, in data set [3], the “Ratio IC50” value is reported as above 82. Also, the 50% inhibitory concentration (IC50) in data set [5] was 1.5 µM; in data set [1], above 140 µM; in data set [4], 1.7 µM; in data set [6], 1.4 µM.
Consider `CCCCCCOc1cc(-c2cc(=O)c3c(O)cc(OCC(=O)N4CCN(Cc5ccc(OC)c(OC)c5OC)CC4)cc3o2)ccc1OC`, for which half-maximal inhibition in data set [4] (IC50) was put at 3.9 µM.
For the molecule `CCN(CC)CCCC(C)Nc1ccnc2cc(Cl)ccc12` (stereo unspecified) [CHLOROQUINE], in data set [1] (human, mrc5), the result was Active.

The values above are taken from ChEMBL document CHEMBL1143810, “Synthesis and antimalarial evaluation of a series of piperazinyl flavones” (Bioorg Med Chem Lett, 2007).
